For assay [1], the system named is HEL. Nature of the assay: Antiproliferative activity against HEL cells after 48 hrs by MTT assay. In kind it is functional, cell-based. The following applies: Homo sapiens. The procedure, abridged:
(§1)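 MTT assay on human cancer lines held at 37 °C, 95% humidity, 5% CO2. Cells were exposed to compounds at 20.0–0.5 μM for 48 h, then washed twice with PBS. MTT (5 mg mL–1 in PBS) was added for 4 h at 37 °C, the formazan was dissolved in DMSO, and A490 was read. IC50 comes from replicate wells over three independent experiments.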

Assay [2] has as its system K562. The assay can be described thus: Antiproliferative activity against human K562 cells after 48 hrs by MTT assay. In kind it is functional, cell-based. The following applies: K562, 48 h. The procedure, abridged:
as §1
(In general: Tetrazolium dyes change colour on reduction, which living cells bring about.)

For assay [3], the system named is PC-3. Nature of the assay: Antiproliferative activity against human PC3 cells after 48 hrs by MTT assay. In kind it is functional, cell-based. The following applies: PC-3, 48 h. The procedure, abridged: as §1
Assay [4] in a line: Antiproliferative activity against human WM9 cells after 48 hrs by MTT assay. In kind it is functional, cell-based. The following applies: WM9, 48 h. The procedure, abridged:
as §1

The test system of assay [5] is MDA-MB-231. Nature of the assay: Antiproliferative activity against human MDA-MB-231 cells after 48 hrs by MTT assay. The following applies: MDA-MB-231, 48 h. In kind it is functional, cell-based. An outline of the steps: as §1
Assay [6] concerns L02. Nature of the assay: Cytotoxicity against human HL7702 cells after 48 hrs by MTT assay. In kind it is cell-based. The following applies: L02, 48 h. An outline of the steps:
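Normal human liver HL7702 cells were assessed by MTT assay, with formazan absorbance as the read-out, to give an IC50 for cytotoxicity.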

Assay [7] concerns MDA-MB-231. Nature of the assay: Induction of apoptosis in human MDA-MB-231 cells assessed as live cells at 2.5 uM after 24 hrs by Annexin V-FITC/propidium iodide staining based flow cytometry (reference value: 95.7%). In kind it is functional. For orientation: Flow cytometry measures light scatter and fluorescence of single cells or particles in a stream.
Assay [8] has as its system MDA-MB-231. Nature of the assay: Induction of apoptosis in human MDA-MB-231 cells assessed as early apoptotic cells at 2.5 uM after 24 hrs by Annexin V-FITC/propidium iodide staining based flow cytometry (reference value: 2.1%). In kind it is functional.
The test system of assay [9] is MDA-MB-231. Nature of the assay: Induction of apoptosis in human MDA-MB-231 cells assessed as late apoptotic cells at 2.5 uM after 24 hrs by Annexin V-FITC/propidium iodide staining based flow cytometry (reference value: 1.9%). In kind it is functional.
The test system of assay [10] is MDA-MB-231. The assay can be described thus: Induction of apoptosis in human MDA-MB-231 cells assessed as necrotic cells at 2.5 uM after 24 hrs by Annexin V-FITC/propidium iodide staining based flow cytometry (reference value: 0.3%). In kind it is functional.
The subject of assay [11] is MDA-MB-231. The assay can be described thus: Induction of apoptosis in human MDA-MB-231 cells assessed as live cells at 1.25 uM after 24 hrs by Annexin V-FITC/propidium iodide staining based flow cytometry (reference value: 95.7%). In kind it is functional.
The test system of assay [12] is MDA-MB-231. Nature of the assay: Induction of apoptosis in human MDA-MB-231 cells assessed as early apoptotic cells at 1.25 uM after 24 hrs by Annexin V-FITC/propidium iodide staining based flow cytometry (reference value: 2.1%). In kind it is functional.
For assay [13], the system named is MDA-MB-231. The assay can be described thus: Induction of apoptosis in human MDA-MB-231 cells assessed as late apoptotic cells at 1.25 uM after 24 hrs by Annexin V-FITC/propidium iodide staining based flow cytometry (reference value: 1.9%). In kind it is functional.
Assay [14] deals with MDA-MB-231. Nature of the assay: Induction of apoptosis in human MDA-MB-231 cells assessed as necrotic cells at 1.25 uM after 24 hrs by Annexin V-FITC/propidium iodide staining based flow cytometry (reference value: 0.3%). In kind it is functional.
In assay [15] the test system is MDA-MB-231. Nature of the assay: Induction of apoptosis in human MDA-MB-231 cells after 24 hrs by Annexin V-FITC/propidium iodide staining based flow cytometry. In kind it is functional, cell-based.
The subject of assay [16] is MDA-MB-231. Nature of the assay: Induction of apoptosis in human MDA-MB-231 cells assessed as increase in Bax expression at 2.5 uM after 24 hrs by Western blot analysis. In kind it is functional, cell-based. The procedure, abridged:
(§2)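 MDA-MB-231 cells were treated at 2.5 μM for 24 h and lysed in RIPA buffer. Protein was resolved on 10% SDS-PAGE, transferred to PVDF, and blocked in 5% BSA for 2 h at RT. Primary antibodies were applied overnight at 4 °C and HRP-conjugated secondary antibodies for 2 h at RT. Bands were detected by ECL, with β-actin as the loading reference.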
(In general: Immunoblotting shows a protein as a band on a membrane.)

For assay [17], the system named is MDA-MB-231. The assay can be described thus: Induction of apoptosis in human MDA-MB-231 cells assessed as increase in cleaved PARP expression at 2.5 uM after 24 hrs by Western blot analysis. In kind it is functional, cell-based. An outline of the steps:
as §2

Assay [18] has as its system MDA-MB-231. Nature of the assay: Induction of apoptosis in human MDA-MB-231 cells assessed as decrease in Bcl-xl expression at 2.5 uM after 24 hrs by Western blot analysis. In kind it is functional, cell-based. An outline of the steps: as §2
In assay [19] the test system is MDA-MB-231. The assay can be described thus: Induction of apoptosis in human MDA-MB-231 cells assessed as decrease in Bcl2 expression at 2.5 uM after 24 hrs by Western blot analysis. In kind it is functional, cell-based. The procedure, abridged: as §2

By IC50 is commonly meant the midpoint of a concentration-inhibition curve. Higher therefore signals a need for much substance.

SMILES strings stand for the structures. The source made the active and inactive calls. No cut-off for these calls is given here.

As to `COc1cc(NS(=O)(=O)c2ccc3ccccc3c2)c2cc1Oc1ccc(cc1)C[C@H]1c3cc(c(OC)cc3CCN1C)Oc1c(OC)c(OC)cc3c1[C@H](C2)N(C)CC3`, the 50% inhibitory concentration (IC50) is 2.33 µM in [1]; 1.68 µM in assay [2]; 3.96 µM in assay [3]; 4.74 µM in [4]; 1.18 µM in assay [5]; 14.4 µM in assay [6]. Besides, the Activity in assay [7] turned out to be 42.6%; in assay [8], 28.6%; in assay [9], 27.2%; in assay [10], 1.5%; in assay [11] it was 85.9%; in [12], 3.8%. The Activity in [13] is 9.6%; in assay [14] it was 0.7%; in assay [15], “Dose-dependent effect”. The result in assay [16], in [17], in assay [18] and in [19] was Active.

For the molecule `COc1cccc(S(=O)(=O)Nc2cc(OC)c3cc2C[C@H]2c4c(cc(OC)c(OC)c4Oc4cc5c(cc4OC)CCN(C)[C@H]5Cc4ccc(cc4)O3)CCN2C)c1`, the half-maximal inhibitory concentration (IC50) in assay [1] was 8.59 µM; in assay [2] it was 3.22 µM; in [3] it was 3.99 µM; in assay [4], 4.11 µM; in [5], 4.56 µM; in assay [6] it was 28.2 µM.

As to `COc1cc(NS(=O)(=O)c2ccc(Cl)cc2)c2cc1Oc1ccc(cc1)C[C@H]1c3cc(c(OC)cc3CCN1C)Oc1c(OC)c(OC)cc3c1[C@H](C2)N(C)CC3`, the half-maximal inhibitory concentration (IC50) in [1] is 2.59 µM; in assay [2], 2.67 µM; in assay [3], 2.97 µM; in assay [4], 3.73 µM; in assay [5], 4.81 µM; in assay [6], 17.1 µM.

Regarding `CCCS(=O)(=O)Nc1cc(OC)c2cc1C[C@H]1c3c(cc(OC)c(OC)c3Oc3cc4c(cc3OC)CCN(C)[C@H]4Cc3ccc(cc3)O2)CCN1C`, the IC50 turned out to be 6 µM in assay [1]; 4.14 µM in assay [2]; 6.64 µM in [3]; 4.03 µM in assay [4]; 5.12 µM in assay [5]; 12.5 µM in assay [6].

(Values after ChEMBL document CHEMBL4257520, “Design, synthesis and bioactivity investigation of tetrandrine derivatives as potential anti-cancer agents” (Medchemcomm, 2018).)
